Test results as given in PubChem BioAssay.
The source made the active and inactive calls.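 The calls were made as follows, unless noted: active = primary screen active whose calcium signal fell more than 3 SD beyond the full-serotonin control mean in both duplicate plates; inactive = the rest.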

Molecular target: Short transient receptor potential channel 4 (Mus musculus) (UniProt Q9QUQ5)
Experiment: calcium flux activators in TRPC4/5HT1a cells, counter-screen for TRPC4 activator project, cell-based, second counter screen, HEK293 TRPC4/5HT1a, Fluo-4 (AID 434977;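 active = calcium signal rise above buffer-control mean plus 5 SD in both duplicates, and also a hit in the primary screen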)
Settings: Fluo-4 calcium flux, at 10 µM; hits give high values

| Compound | outcome |
| --- | --- |
| COc1ccccc1C(=O)Nc1ccc2c(c1)CCCN2C(=O)c1cccs1 | inactive |
| COCCNc1c2c(nc3ccccc13)CCC2 | inactive |
| Cc1onc(-c2c(F)cccc2Cl)c1C(=O)N(C)CC(=O)Nc1cccc(F)c1 | inactive |
| Cc1cc(C)c(S(=O)(=O)c2ccccc2C)c(OCC(C)(C)C)n1 | inactive |
| CCCn1c(=O)c2ccccc2n2c(SCCOc3ccccc3)nnc12 | inactive |
| CCOc1ccccc1N(C(=O)c1snc(C(N)=O)c1N)C(C(=O)NCc1ccccc1)c1ccc(O)cc1 (configuration not stated) | inactive |
| Cc1oc(-c2ccoc2)nc1CN(Cc1ccccc1)CC1CC1 | inactive |
| CCCN1CN(Cc2ccco2)c2nc3ccccc3n2C1 | inactive |
| O=C(O)c1ccc(CSc2nc(-c3ccc(Cl)cc3)cc(C(F)(F)F)n2)cc1 | inactive |
| CCCCc1nc2ccccc2c(N)c1CCC (tested in a mixture with another compound) | inactive |
| CCOC(=O)c1c(NC(=O)/C=C/C(=O)O)sc(C)c1-c1ccc(C(C)(C)C)cc1 | inactive |
| C=C(C)Cn1c(SCC)nc2ccccc2c1=O | inactive |
| O=C(Nc1ccccc1N1CCN(C(=O)c2ccc(Cl)cc2)CC1)c1cccc([N+](=O)[O-])c1 | inactive |
| CCOC(=O)C1(CCc2ccccc2)CCN(Cc2ccccn2)CC1 | inactive |
| c1csc(CNc2nc(-c3cccs3)nc3ccccc23)c1 | inactive |
| O=C(c1cccc(C(=O)N2CCN(c3ccccc3)CC2)c1)N1CCN(c2ccccc2)CC1 | inactive |
| CCCCN(CCCC)/C(N)=N/c1nc(C)cc(C)n1 | inactive |
| O=C(C1CCN(CC2CC=CCC2)CC1)N(CCc1ccccc1)Cc1ccccc1 (configuration not stated) | inactive |
| CCOC(=O)c1c(NC(=O)C2CC(Cl)=CCC2C(=O)O)sc2c1CCCCC2 (configuration not stated) | inactive |
| COc1ccc(C)cc1N(C(=O)c1snc(C(N)=O)c1N)C(C(=O)NC1CCCCC1)c1ccc(C)o1 (configuration not stated) | inactive |
| CCOC(=O)c1c(N)sc(C(O)(C(F)(F)F)C(F)(F)F)c1-c1ccccc1 | inactive |
| CNc1nc(NCc2ccccc2)c2ccccc2n1 | inactive |

Test system: not listed separately
Experiment: calcium flux inhibitors in TRPC4/5HT1a cells, confirmation, counter-screen for TRPC4 inhibitor project, cell-based, second counter screen, HEK293 TRPC4/5HT1a, Fluo-4 (AID 434978);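 as to outcome: serotonin given first at submaximal then at maximal dose after compound preincubation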
Settings: Fluo-4 calcium flux, at 10 µM, serotonin added to trigger calcium flux; hits give high values
In short: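 Times: 110 s each for compound, submaximal and ECmax serotonin; Assay system: TRPC4/5HT1a HEK293 cells; Also added: serotonin, a submaximal addition followed by a maximal (ECmax) addition; Replicates: each compound tested on duplicate plates; Measured by: Fluo-4 calcium fluorescence.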

| Compound | inhibition | outcome |
| --- | --- | --- |
| CN(C)CCCN(Cc1cc2cc3c(cc2[nH]c1=O)OCO3)C(=S)NCc1ccco1 | 26.8% (active) | – |
| Cc1cc(OCC(=O)Nc2ccc(N3CCN(C)CC3)cc2)ccc1Cl | – | inactive |
| O=C(Nc1ccccc1Oc1cccnc1)C1CCCN(Cc2ccc(F)cc2)C1 (configuration not stated) | 30.2% (active) | – |
| Cc1ncsc1CCOC(=O)c1cccc([N+](=O)[O-])c1 | 40% (active) | – |
| N#C/C(=N\Nc1cccc([N+](=O)[O-])c1)C(=O)c1ccc(Br)cc1 | 12.4% (active) | – |
| CC(NC(=O)c1ccco1)C(c1cccs1)N1CCN(c2ccccc2)CC1 (configuration not stated) | – | inactive |
| O=C(Cc1ccccc1[N+](=O)[O-])OCc1cccc([N+](=O)[O-])c1 | 35% (active) | – |
| CCOc1cc(CNCCCN2CCOCC2)cc(Br)c1OCc1ccccc1Cl | – | inactive |
| O=C(NCCN1CCOCC1)c1cc2sccc2n1Cc1ccc(F)cc1 | 33.8% (active) | – |
| Cn1c(-c2ccc(F)cc2)cnc1NCc1ccc(F)cc1F | 29.9% (active) | – |
| Cc1[nH]c2ccc(C(=O)OC(C)C(=O)N(C)c3ccccc3)cc2c1C (configuration not stated) | – | inactive |
| COc1cc(/C=C2\SC(=O)N(c3ccccc3Cl)C2=O)cc([N+](=O)[O-])c1O | 26% (active) | – |
| Cc1ccc2nc(C)cc(Nc3ccc4c(c3)OCCO4)c2c1 | – | inactive |
| CC1CCN(CCCOc2ccc(OCc3ccccc3)cc2)CC1 | 22.7% (active) | – |
| COCCn1c(SCC(=O)c2ccccc2)nc2ccccc2c1=O | 20.4% (active) | – |
| O=C(c1ccco1)N1CCN(C/C=C/c2ccccc2)CC1 | – | inactive |
| Nc1cc(N2CCCCC2)c([N+](=O)[O-])cc1Cl | – | inactive |
| Cc1cc(Cl)c2oc(C(=O)N(C)Cc3nccn3C)c(C)c2c1 | – | inactive |
| COc1ccccc1C(=O)Nc1ccc2c(c1)CCCN2C(=O)c1cccs1 | – | inactive |
| COCCNc1c2c(nc3ccccc13)CCC2 | 11.8% (active) | – |
| Cc1onc(-c2c(F)cccc2Cl)c1C(=O)N(C)CC(=O)Nc1cccc(F)c1 | – | inactive |
| Cc1cc(C)c(S(=O)(=O)c2ccccc2C)c(OCC(C)(C)C)n1 | 15.5% (active) | – |
| CCCn1c(=O)c2ccccc2n2c(SCCOc3ccccc3)nnc12 | 37.4% (active) | – |
| CCOc1ccccc1N(C(=O)c1snc(C(N)=O)c1N)C(C(=O)NCc1ccccc1)c1ccc(O)cc1 (configuration not stated) | 41.9% (active) | – |
| Cc1oc(-c2ccoc2)nc1CN(Cc1ccccc1)CC1CC1 | – | inactive |
